Measurements reported in ChEMBL document CHEMBL1143850, “Direct inactivation of human immunodeficiency virus type 1 by a novel small-molecule entry inhibitor, DCM205” (Antimicrob Agents Chemother, 2007).
Active and inactive are the calls of the source. The calls are words filed in the database; no cut-off is given here.

Columns and labels:
[1] = system: Human immunodeficiency virus 1; experiment: Antiviral activity against HIV1 NL43 in HeLa H1-JC.37 cells after 2 hrs by p24 antigen capture ELISA; format: functional, organism-based
Procedure, shortened: (§1)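 NL4-3 was preincubated with drug for 2 h at 37°C and diluted 400-fold in medium with 0.1% FBS. It was added to CEMx174 (5 x 10^4/well), PHA-stimulated PBMCs (1 x 10^4/well) or HeLa H1-JC.37 cells (4.5 x 10^4/well) for 2 h. Cells were washed twice by centrifugation, resuspended in 10% FBS, and cultured 4 days at 37°C. Supernatant p24 was measured by antigen-capture ELISA.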

[2] = system: Human immunodeficiency virus 1; experiment: Antiviral activity against HIV1 NL43 in PBMCs after 2 hrs by p24 antigen capture ELISA; format: functional, organism-based; procedure, shortened: as §1
[3] = system: Human immunodeficiency virus 1; experiment: Antiviral activity against B clade R5 tropic HIV1 BaL in HeLa H1-JC.37 cells by focal infectivity assay; format: functional, organism-based; conditions: Human immunodeficiency virus 1, BaL
Procedure, shortened: (§2)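 HeLa H1-JC.37 cells were seeded at 4.5 x 10^3/well and grown overnight at 37°C. Drug was added in DMEM/0.1% FBS for 1 h. Cells then adsorbed 20–60 FFU of virus with drug for 1–2 h. FBS was raised to 10% with drug held constant, then cells were incubated 4 days. Foci were immunostained and counted as % of no-drug control. EC50 came from a regression line; ≥5 wells, ≥3 experiments.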

[4] = system: Human immunodeficiency virus 1; experiment: Antiviral activity against HIV1 NL43 in CEMx174 cells after 2 hrs by p24 antigen capture ELISA; format: functional, organism-based; procedure, shortened: as §1
[5] = system: Human immunodeficiency virus 1; experiment: Antiviral activity against C clade R5 tropic HIV1 97ZA009 in HeLa H1-JC.37 cells by focal infectivity assay; format: functional, organism-based; conditions: Human immunodeficiency virus 1, 97ZA009, HeLa; procedure, shortened: as §2
[6] = system: Human immunodeficiency virus 1; experiment: Antiviral activity against B clade X4 tropic HIV1 NL43 in HeLa H1-JC.37 cells by focal infectivity assay; format: functional, organism-based; conditions: Human immunodeficiency virus 1, NL43, HeLa; procedure, shortened: as §2
[7] = system: Human immunodeficiency virus 1; experiment: Antiviral activity against E clade R5 tropic HIV1 93TH078 in HeLa H1-JC.37 cells by focal infectivity assay; format: functional, organism-based; conditions: Human immunodeficiency virus 1, 93TH078, HeLa; procedure, shortened: as §2
[8] = system: Human immunodeficiency virus 1; experiment: Binding affinity to HIV1 ogp140 by SPR competition study in presence of gp41 MAb 5F3
Procedure, shortened: (§3)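 SPR was run at 25°C in HBS-P (pH 7.4). MAbs (10 µg/ml) were captured on immobilized goat anti-human Ig. 50 nM oligomeric gp140 was preincubated 30 min with 0, 1, 5 or 10 µM drug, then injected 1 min at 20 µl/min with 2 min dissociation. Surfaces were regenerated with 146 mM H3PO4. Responses were double-referenced and normalized to MAb capture level.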

[9] = Cytotoxicity against human HeLa H1-JC.37 cells; format: cell-based
[10] = system: Human immunodeficiency virus 1; experiment: Antiviral activity against B clade R5 tropic HIV1 92TH014 in HeLa H1-JC.37 cells by focal infectivity assay; format: functional, organism-based; conditions: Human immunodeficiency virus 1, 92TH014, HeLa; in the assay text read “dual tropic” for “R5 tropic”; procedure, shortened: as §2
[11] = system: Human immunodeficiency virus 1; experiment: Antiviral activity against B clade X4 tropic HIV1 HXBc2 in HeLa H1-JC.37 cells by focal infectivity assay; format: functional, organism-based; conditions: Human immunodeficiency virus 1, HXBc2, HeLa; procedure, shortened: as §2
[12] = system: Human immunodeficiency virus 1; experiment: Antiviral activity against HIV1 NL43 in HeLa H1-JC.37 cells after 2 hrs by focal infectivity assay; format: functional, organism-based
Procedure, shortened: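 NL4-3 stock (10^5 FFU/ml) was preincubated with drug (0–30 µM) for 2 h at 37°C, then diluted 400-fold in DMEM/0.1% FBS so drug fell below inhibitory levels. The mixture was added to HeLa H1-JC.37 cells for 2 h adsorption. FBS was raised to 10% and cells were incubated 4 days. Focus immunostaining followed, with five replicate wells per concentration.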

[13] = system: Human immunodeficiency virus 1; experiment: Antiviral activity against A clade R5 tropic HIV1 92RW016 in HeLa H1-JC.37 cells by focal infectivity assay; format: functional, organism-based; conditions: Human immunodeficiency virus 1, 92RW016, HeLa; procedure, shortened: as §2
[14] = system: Simian immunodeficiency virus; experiment: Antiviral activity against R5 tropic SIV mac239 in HeLa H1-JC.37 cells by focal infectivity assay; format: functional, organism-based; procedure, shortened: as §2
[15] = system: Human immunodeficiency virus 1; experiment: Antiviral activity against HIV1 NL43 in HeLa H1-JC.37 cells pretreated for 2 hrs before viral challenge by FIA; format: functional, organism-based
Procedure, shortened: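 HeLa H1-JC.37 cells (4.5 x 10^3/well, seeded overnight) were exposed to drug in DMEM/0.1% FBS for 2 h, then washed twice. They were infected with 20–60 FFU NL4-3 for 2 h. Volume was brought to 200 µl at 10% FBS and cells were incubated 4 days at 37°C. Readout was focus counting. A control arm added drug together with virus.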

[16] = system: Human immunodeficiency virus 1; experiment: Binding affinity to HIV1 ogp140 at by SPR competition study in presence of gp120 MAb b12
[17] = system: Human immunodeficiency virus 1; experiment: Antiviral activity against B clade X4 R5 tropic HIV1 92HT593 in HeLa H1-JC.37 cells by focal infectivity assay; format: functional, organism-based; conditions: Human immunodeficiency virus 1, 92HT593, HeLa; procedure, shortened: as §2
[18] = system: Human immunodeficiency virus 1; experiment: Binding affinity to HIV1 ogp140 by SPR competition study in presence of gp41 MAb F240; procedure, shortened: as §3
[19] = system: Human immunodeficiency virus 1; experiment: Antiviral activity against C clade R5 tropic HIV1 98TZ013 in HeLa H1-JC.37 cells by focal infectivity assay; format: functional, organism-based; conditions: Human immunodeficiency virus 1, 98TZ013, HeLa; procedure, shortened: as §2
[20] = system: Human immunodeficiency virus 1; experiment: Antiviral activity against B clade R5 tropic HIV1 SF162 in HeLa H1-JC.37 cells by focal infectivity assay; format: functional, organism-based; conditions: Human immunodeficiency virus 1, SF162, HeLa; procedure, shortened: as §2
[21] = system: Human immunodeficiency virus 1; experiment: Antiviral activity against B clade X4 R5 tropic HIV1 89.6 in HeLa H1-JC.37 cells by focal infectivity assay; format: functional, organism-based; conditions: Human immunodeficiency virus 1, 89.6, HeLa; procedure, shortened: as §2

EC50 [3]: 850 nM
EC50 [5]: 2300 nM
EC50 [6]: 330 nM
EC50 [7]: 500 nM
Activity [8]: Active
EC50 [10]: 190 nM
EC50 [11]: 530 nM
EC50 [13]: 700 nM
EC50 [14]: 1200 nM
Activity [16]: Active
EC50 [17]: 340 nM
Activity [18]: Active
EC50 [19]: 190 nM
EC50 [20]: 400 nM
EC50 [21]: 410 nM
SMILES: O=S(=O)(/C=C/c1cc(O)c(O)c(O)c1)CS(=O)(=O)/C=C/c1cc(O)c(O)c(O)c1
Activity [1]: Active
Activity [2]: Active
Activity [4]: Active
IC50 [9]: 170000 nM
Activity [12]: Active
Activity [15]: inactive
